Rows were chosen to be rich in hits. Some 3.7% of all compounds tested hit in one or more screens of this group.
Kir21 block – blocks the mouse Kir2.1 inward-rectifier potassium channel; P35561; HEK293-Kir2.1, FluxOR thallium flux fluorescence; stronger effect = lower value; B-score at 10 µM; 310,000 tested, 0.85% active; AID 1672;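 active = fluorescence ratio B-score at or below minus 3 SD of library scores, with starting-brightness B-score within 2 SD, cut at about -4.2 in these data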;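 note: channel flux triggered by added potassium and thallium sulfate stimulus; B-score of peak minus minimum fluorescence over baseline after thallium stimulus; more negative B-score means stronger Kir2.1 block with less thallium influx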
KCNK3 block – human KCNK3 channel inhibition, primary screen. CHO-KCNK3 thallium flux, FluxOR fluorescence; stronger effect = lower value. 340,000 tested, 0.84% active. B-score at 10 µM;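 active = B-score under library mean minus 4 SD, starting fluorescence ratio at most library mean plus 5 SD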;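 note: more negative B-score means stronger inhibition of thallium flux through KCNK3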
Target sequence (O14649 whole entry, looked up): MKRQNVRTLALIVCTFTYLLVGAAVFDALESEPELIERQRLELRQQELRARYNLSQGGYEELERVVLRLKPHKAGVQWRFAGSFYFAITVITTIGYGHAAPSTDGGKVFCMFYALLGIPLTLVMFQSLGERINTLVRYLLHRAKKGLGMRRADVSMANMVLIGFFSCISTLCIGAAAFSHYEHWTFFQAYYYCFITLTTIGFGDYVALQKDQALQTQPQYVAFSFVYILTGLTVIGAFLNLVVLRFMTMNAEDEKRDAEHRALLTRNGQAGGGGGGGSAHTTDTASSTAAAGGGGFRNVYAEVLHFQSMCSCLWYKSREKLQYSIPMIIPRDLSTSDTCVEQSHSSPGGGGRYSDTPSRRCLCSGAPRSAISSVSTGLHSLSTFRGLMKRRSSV
KCNQ1 act – potentiators or activators of human KCNQ1 potassium channel. CHO-K1 KCNQ1, thallium flux FluxOR fluorescence; stronger effect = higher value. 310,000 tested, 0.35% active. B-score at 10 µM. P51787;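 active = fluorescence ratio B-score, a plate-corrected score, at least three library SD, with initial intensity B-score within 5 SD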
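Doses: Single concentration per compound, DMSO matched to controls | Test system: KCNQ1-transfected CHO-K1 cells | Timing: 90 min dye loading and 20 min compound exposure, both at room temperature | Measured by: Kinetic FluxOR thallium fluorescence, 10-s 1-Hz baseline, 110-s post-stimulus read | Medium: Assay buffer with matched DMSO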
hERG rescue – hERG (human) protection from proarrhythmic block. activation (rescue from dofetilide block), less the hit threshold, % at 10 µM. CHO-hERG, FluxOR thallium flux, dofetilide IC70 present. 310,000 tested, 0.51% active;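 active = activation above the mean of controls blocked by dofetilide plus 5 SD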;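 note: thallium influx through hERG after potassium depolarization seen as dye fluorescence rise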
KCNQ1 block – human KCNQ1 channel inhibition; B-score at 10 µM; 310,000 tested, 1.3% active; AID 2642; P51787; CHO-K1 KCNQ1, FluxOR thallium flux fluorescence; stronger effect = higher value;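 active = compounds whose thallium flux B-score, printed positive for inhibition, exceeds three library SD while starting fluorescence stays within three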;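 note: channel opened by potassium depolarization with thallium stimulus after 20 min compound exposure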
KCNK9 inh – inhibitors of human KCNK9 two-pore domain potassium channel; 310,000 tested, 1.2% active; B-score at 10 µM; HEK293 KCNK9, FluxOR thallium flux fluorescence; stronger effect = lower value; AID 488922; Q9NPC2;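 active = ratio B-score over 3 SD below the library mean, with starting fluorescence within 5 SD of its mean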;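 note: negative B-score means less thallium flux so channel inhibition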
Of the large screens only hits and unclear results are named; the others gave an inactive call.

CN1CCN(CCCc2c3c(cc4c2CCC4)CCC3)CC1	Kir21 block -4.39
CCC1(C)Cc2ccccc2-c2nc(NN)[nH]c(=O)c21 (stereo unspecified)	none
COc1ccc(CN2CCN(Cc3cccc4nonc34)CC2CCO)c(C)c1C (stereo unspecified)	hERG rescue 5.3
CCOC(=O)CNC(=S)N(Cc1cccs1)C1CCCC1	none
CC(=O)N1CCC(C(=O)Nc2ccc(S(=O)(=O)N3CCCCC3)cc2)CC1	none
O=c1c2ccccc2c(C=NCCCN2CCOCC2)c(O)n1Cc1ccccc1	Kir21 block -5.8
CCN(C/C=C/c1ccccc1OC)Cc1ccccc1	Kir21 block -4.8
CCCn1nc(C(=O)NCc2ccc3c(c2)OCO3)c2ccccc2c1=O	KCNK3 block -8.94
CC(C)CCNC(=S)Nc1ccc([N+](=O)[O-])cc1	Kir21 block -11.1
CN1C(=O)/C(=C\c2cc(N=Nc3ccccc3)ccc2O)SC1=S	KCNQ1 block 7
CC(=O)Nc1ccc(S(=O)(=O)NC(C)CCc2ccccc2)cc1 (stereo unspecified)	none
O=C(COC(=O)CNC(=O)c1ccccc1)NCCNC(=O)COC(=O)CNC(=O)c1ccccc1	none (no result: Kir21 block, KCNQ1 act, hERG rescue, KCNQ1 block, KCNK9 inh)
CCNC(=S)N(CCc1c(C)[nH]c2ccc(Cl)cc12)Cc1ccco1	none
COc1ccc(C[C@H]2CN3C(=NC[C@H]3Cc3ccccc3)N2CCNC(=O)CCC2CCCCC2)cc1	Kir21 block -6.1
O=C(N/N=C/c1ccccn1)c1cccc(NC(=O)c2ccccc2Cl)c1	none
CCN(CC)S(=O)(=O)c1cccc(C(=O)N[C@H](C(=O)NNC(=O)c2ccccc2)C(C)C)c1	KCNQ1 act 33, hERG rescue 7.9
COc1cc2c(cc1OC)C(c1ccc([N+](=O)[O-])cc1)N(C(C)=O)CC2 (stereo unspecified)	hERG rescue 9.4
CCOc1ccc(S(=O)(=O)NCCC(=O)N(CC)CC(=O)Nc2c(F)cccc2F)cc1	none
N=C1/C(=C/c2coc3ccccc3c2=O)C(=O)N=C2SC(c3ccco3)=NN12	KCNQ1 block 7
CC(/C=N/n1c(-c2ccc(C)cc2)n[nH]c1=S)=C\c1ccco1	KCNQ1 act 10
O=C(OC1CCS(=O)(=O)c2sccc21)c1ccccc1 (stereo unspecified)	none
CC(=O)Nc1ccc(/C=C2\Sc3ccccc3C2=O)cc1	none
Cc1ccc(CN2CCN(/N=C/c3ccc(O)c(O)c3)CC2)cc1	hERG rescue 7.1
CCOc1cc(/C=C2/C(=O)ON=C2C)cc(Br)c1O	KCNQ1 block 9
Nc1c(N(CCC2=CCCCC2)C(=O)c2ccc([N+](=O)[O-])o2)c(=O)[nH]c(=O)n1Cc1ccccc1	none
CC(=O)Oc1ccc(C(=O)Nc2cccc(C(=O)c3ccc(C)c(C)c3)c2)cc1	KCNQ1 block 6
O=C(NCc1ccncc1)Nc1cccc(Cl)c1	none
COc1ccc(C(=O)NCc2ncccc2C)cc1OC1CCN(C(C)=O)CC1	none
Cc1c(C)n(CC(O)CN2CCOCC2)c2ccccc12 (stereo unspecified)	none
CCCn1c(=O)c(C(=O)NCc2ccc3c(c2)OCO3)c(O)c2ccccc21	KCNQ1 block 8
CSc1ccc(C2NN=C(c3ccccc3)S2)cc1 (stereo unspecified)	hERG rescue 15.3
O=C1C=C(C2OC(CO)C(O)C2O)C(=O)N1 (stereo unspecified)	none (no result: Kir21 block, KCNQ1 act, hERG rescue, KCNQ1 block, KCNK9 inh)
COc1cc2c(cc1OC)CN(c1ccc(-c3ccccc3OC)nn1)CC2	none
Cc1onc(-c2c(F)cccc2Cl)c1C(O)c1ccc(F)cc1 (stereo unspecified)	Kir21 block -4.4
CCSc1ccccc1C(=O)NCCCn1ccnc1	hERG rescue 4.8
Cc1ccc(S(=O)(=O)/N=C(/c2ccc(F)cc2)N(C)C)cc1	none
COCCNC(=O)c1ccc(NC(=O)C2(c3ccccc3)CCCC2)cc1	hERG rescue 7.5
CN(CC(=O)Nc1ccccc1F)Cc1cccs1	none
COc1ccc(C(CNC(=O)c2ccc(-c3ccccc3)cc2)N(C)C)cc1OC (stereo unspecified)	none
NS(=O)(=O)c1ccc(NC(=S)Nc2ccc(OCc3ccccc3)cc2)cc1	KCNQ1 act 30
Cc1cc2[nH]c3c(c[n+](C)c4ccccc34)c2cc1C	Kir21 block -7.79
CCOC(=O)c1sc2nccc(N(C)C)c2c1N=CNOCc1c(F)cccc1Cl	KCNQ1 block 8
CC1Cc2ccccc2N1C(=O)Cn1c(=O)oc2cc(S(=O)(=O)N3CCCCC3)ccc21 (stereo unspecified)	KCNK9 inh -7.2
Cc1ccc(Oc2ccccc2NC(=O)C2=COCCO2)cc1	none
O=C(Nc1ccc([N+](=O)[O-])cc1)Nc1cnccn1	KCNQ1 block 12
COC(=O)c1ccc(CNC(=O)C2CCC(=O)N(CCCc3ccccc3)C2)cc1 (stereo unspecified)	none
Cc1onc(-c2ccccc2)c1C(=O)Nc1nc(-c2ccccc2)cs1	KCNQ1 block 6
Cc1nc(N)[nH]c(=O)c1CCCNc1ccc(CCC2(CCl)OCCO2)cc1	none (no result: Kir21 block, KCNQ1 act, hERG rescue, KCNQ1 block, KCNK9 inh)
Cc1cccc(N2CCN(C(=O)Cn3sc4nc(C)cc(C)c4c3=O)CC2C)c1 (stereo unspecified)	KCNQ1 act 14
CSc1ccc(-c2sc(Nc3ccccc3)n[n+]2-c2ccc(F)cc2)cc1	none
O=C(N/N=C/c1ccc(Cl)cc1)c1cc(-c2cccnc2)nc2ccccc12	none
CC1CCc2c(sc(NC(=O)c3ccccc3C(=O)O)c2C#N)C1 (stereo unspecified)	none
COc1ccc2c(/C=C/c3cc[n+](C)cc3)c[nH]c2c1	none
O=C(c1ccccc1)c1ccc(OCC(O)CNC2CCCc3ccccc32)cc1 (stereo unspecified)	Kir21 block -6.2
Cc1nnc(-c2ccc(N3CCOCC3)c([N+](=O)[O-])c2)o1	none (no result: Kir21 block, KCNQ1 act, hERG rescue, KCNQ1 block, KCNK9 inh)
COc1ccc2nc(SCC(=O)O)nc(C)c2c1	none (no result: Kir21 block, KCNQ1 act, hERG rescue, KCNQ1 block, KCNK9 inh)
CCn1cc(CCC(=O)NC(C)c2ccccc2)c2ccccc21 (stereo unspecified)	Kir21 block -6.1
O=C(Cc1ccccc1)NCC(=O)N1CCC2(CC1)NCCc1[nH]cnc12	none
O=C(Nc1n[nH]c(=S)s1)c1ccc2ccccc2c1	none
CC(C)(C)c1cc(N/C=C\c2nnnn2-c2ccc(Br)cc2)no1	hERG rescue 7.3
COc1ccc(NC(=O)COC(=O)Cn2cnc3ccccc32)cc1	none (no result: Kir21 block, KCNQ1 act, hERG rescue, KCNQ1 block, KCNK9 inh)
COc1ccc(NC(=O)CNS(=O)(=O)c2ccc(Cl)cc2)cc1	none
COc1ccc(OC)c(/C=C/C(=O)NCCc2nc3ccccc3[nH]2)c1	KCNQ1 block 7
Cc1ccccc1C(OCC(O)CN1CCN(CCO)CC1)c1ccccc1 (stereo unspecified)	none
Cc1ccc(C(=O)C2CCN(CC(=O)N3CCN(c4ccc(F)cc4)CC3)CC2)cc1	none
O=C(NCCN1CCN(c2ccc([N+](=O)[O-])cc2)CC1)NCc1ccccc1	none
O=C1C2CC=CCC2C(=O)N1c1ccc(Cc2ccncc2)cc1 (stereo unspecified)	hERG rescue 5.0
Cc1ccc(/C=N/Nc2nc(N3CCCCC3)nc(N3CCCCC3)n2)o1	none
CCc1ccccc1NC(=S)NCCSc1ccc(Cl)cc1	none
